Compounds with a hit are over-represented: about 1.3% of the library has one in this group of screens.
NR2E3 ag-1: NR2E3 agonists in two-hybrid cells, primary screen, cell-based, luminescence, CHO-S, Gal4-NCOR/VP16-NR2E3; Photoreceptor-specific nuclear receptor (Homo sapiens), Q9Y5X4; luciferase; inhibition of corepressor binding, % at 3.98 µM; 0.35% of 360,000 active;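 active means inhibition above the mean of all tested compounds plus 3 SD, cut at about 70% in these data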;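 further: higher means lower luciferase signal from less NR2E3 corepressor binding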
PP5 inh: PP5 phosphatase inhibitors, primary screen, biochemical, fluorescence; Serine/threonine-protein phosphatase 5 (Homo sapiens), P53041; purified PP5c, OMFP substrate fluorescence; inhibition, % at 6.7 µM; 0.18% of 320,000 active; AID 1987, 2009;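 active means inhibition above the campaign's mean inhibition across all tested compounds plus 3 SD, cut at about 9.5% in these data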
PP1 counter: PP1-alpha phosphatase inhibitors, primary screen, counter-screen for PP5 inhibitor project, biochemical, fluorescence, OMFP substrate, single point | purified PP1alpha | inhibition, % at 6.7 µM | 0.9% of 320,000 active | AID 2235, 2010;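 active means inhibition above the mean inhibition of all tested compounds plus 3 SD, computed separately for each screening campaign, cut at about 15% in these data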
Target sequence (P62136 whole entry, looked up): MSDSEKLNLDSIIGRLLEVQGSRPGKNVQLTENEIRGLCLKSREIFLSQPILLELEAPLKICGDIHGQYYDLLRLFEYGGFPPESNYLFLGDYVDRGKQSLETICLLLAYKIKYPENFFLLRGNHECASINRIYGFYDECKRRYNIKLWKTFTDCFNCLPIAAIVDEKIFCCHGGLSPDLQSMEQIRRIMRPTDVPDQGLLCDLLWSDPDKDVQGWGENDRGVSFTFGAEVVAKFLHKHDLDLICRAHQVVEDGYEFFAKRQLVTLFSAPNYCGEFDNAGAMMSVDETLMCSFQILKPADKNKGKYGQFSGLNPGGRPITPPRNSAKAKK
NR2E3 ag-2: inhibitors of NR2E3-RetCOR corepressor binding, primary screen, NR2E3 agonist project, biochemical, TR-FRET, GST-NR2E3, biotin-RetCOR. Photoreceptor-specific nuclear receptor (Homo sapiens), Q9Y5X4. 1536-well. inhibition of corepressor binding, % at 4.78 µM. 0.12% of 320,000 active;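 active means percent inhibition above the cutoff of mean plus 3 SD of all tested compounds, set per screening campaign, cut at about 20% in these data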
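System: GST-NR2E3 and biotin-RetCOR proteins; probe or stimulus: 7 nM biotin-RetCOR; doses: compound at 4.8 µM, single dose; schedule: Compound–protein incubation for 5 h at 4 °C; detection: time-resolved FRET; read-out: percent inhibition; controls: biotin wells as high control, 0.6% DMSO wells as low control; format: 1536-well plates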
PP1 inh confirm: PP1 phosphatase inhibitors, confirmation, biochemical, fluorescence, OMFP substrate, triplicate. inhibition, % at 6.7 µM. purified PP1alpha. 52% of 1,900 active. AID 2358, 2010. shares compounds with PP1 counter;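 active means mean PP1 inhibition above a set limit taken from the earlier primary screen, cut at about 15% in these data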
PP5 counter: PP5 phosphatase inhibition by PP1 hits, confirmation, counter-screen for PP1 inhibitor project, biochemical, fluorescence, triplicate | shares compounds with PP1 counter | 4% of 1,900 active | purified PP5c, OMFP fluorescence | AID 2360, 2010 | inhibition, % at 6.7 µM;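 active means mean PP5 inhibition over triplicate wells above about 9.5% taken from the earlier PP1 screen, limit read from the data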
Hits are given with their value.

Screening CC1Cc2cc(/C(O)=C3/C(=O)C(=O)N(CCCn4ccnc4)C3c3ccc(Br)cc3)ccc2O1 (centres undefined) returned NR2E3 ag-1 inactive, PP5 inh inactive, PP1 counter 26, NR2E3 ag-2 inactive, PP1 inh confirm 31 and PP5 counter inactive.
Screening O=C(Nc1ccc(S(=O)(=O)N2CCCCCC2)cc1)c1[nH]ncc1[N+](=O)[O-] returned NR2E3 ag-1 inactive, PP5 inh inactive, PP1 counter 58, NR2E3 ag-2 inactive, PP1 inh confirm 16 and PP5 counter inactive.
Screening CCOC(=O)C1=C(c2ccccc2)N=c2s/c(=C\c3ccco3)c(=O)n2C1c1cccs1 (centres undefined) returned NR2E3 ag-1 inactive, PP5 inh inactive, PP1 counter 21, NR2E3 ag-2 inactive, PP1 inh confirm 19 and PP5 counter inactive.
Screening Cc1ccc(C2C(C(=O)c3cc4ccccc4o3)=C(O)C(=O)N2CCN2CCOCC2)o1 (centres undefined) returned NR2E3 ag-1 inactive, PP5 inh inactive, PP1 counter inactive and NR2E3 ag-2 inactive.
`COc1cccc(NC(=O)Cn2nnc(C(=O)Nc3cc(Cl)ccc3OC)c2N)c1` gave NR2E3 ag-1 inactive, PP5 inh inactive, PP1 counter 18, NR2E3 ag-2 inactive, PP1 inh confirm 19 and PP5 counter inactive.
`CCOc1cc(/C=N/NC(=O)Cn2nc([N+](=O)[O-])cc2C)ccc1OCc1ccc(F)cc1` gave NR2E3 ag-1 inactive, PP5 inh inactive, PP1 counter 17.7, NR2E3 ag-2 inactive, PP1 inh confirm 16.6 and PP5 counter inactive.
Screening Cc1ccc(NC(=O)COc2cccc(/C=C3\SC(=S)N(CCC(=O)O)C3=O)c2)cc1Cl returned NR2E3 ag-1 inactive, PP5 inh inactive, PP1 counter 39, NR2E3 ag-2 inactive, PP1 inh confirm inactive and PP5 counter inactive.
`C#CCOCCOCCOCCNc1nc(N2CCN(C(=O)CCCCCCCCCCNC(=O)[C@H](CCCCN)n3cc(CCO)nn3)CC2)nc(N2CCN(C(=O)CCCCCCCCCCNC(=O)[C@H](CCCCN)n3cc(CCO)nn3)CC2)n1` gave NR2E3 ag-1 inactive, PP5 inh inactive, PP1 counter 18, NR2E3 ag-2 inactive, PP1 inh confirm inactive and PP5 counter inactive.
For CCN(Cc1ccccc1)c1ccc(/C=N/N=C(N)N)cc1 the results were NR2E3 ag-1 inactive, PP5 inh inactive, PP1 counter 18, NR2E3 ag-2 inactive, PP1 inh confirm inactive and PP5 counter inactive.
For CC(C)c1ccc(NC(=O)Nc2nc(C(N)c3ccccc3Cl)cs2)cc1 (centres undefined) the results were NR2E3 ag-1 inactive.
Cc1cccc(C(=O)N=c2c(C#N)cc3c(=O)n4cccc(C)c4nc3n2Cc2ccco2)c1 was read as NR2E3 ag-1 inactive, PP5 inh inactive, PP1 counter 25.1, NR2E3 ag-2 inactive, PP1 inh confirm inactive and PP5 counter inactive.
For O=C(CN1C(=O)CCC1=O)Nc1nc(-c2nc3ccccc3s2)cs1 the results were NR2E3 ag-1 inactive, PP5 inh inactive, PP1 counter inactive and NR2E3 ag-2 inactive.
CCCC(=O)NC(c1ccc2c(c1)OCO2)c1cc(Cl)c2cccnc2c1O (centres undefined) was read as NR2E3 ag-1 inactive, PP5 inh inactive, PP1 counter 19.9, NR2E3 ag-2 inactive, PP1 inh confirm 24.1 and PP5 counter inactive.
Screening CC(NCCCOc1cccc2ccccc12)c1ccccc1 (centres undefined) returned NR2E3 ag-1 inactive, PP5 inh inactive, PP1 counter inactive and NR2E3 ag-2 inactive.
Cc1nc(C)c(C(=O)C2=C(O)C(=O)N(CCN3CCOCC3)C2c2cccnc2)s1 (centres undefined) was read as NR2E3 ag-1 inactive, PP5 inh inactive, PP1 counter inactive and NR2E3 ag-2 inactive.
`CCCCN(CCCC)S(=O)(=O)c1ccc(C(=O)Nc2nnc(COC)o2)cc1` gave NR2E3 ag-1 inactive, PP5 inh inactive, PP1 counter 23, NR2E3 ag-2 inactive, PP1 inh confirm 16 and PP5 counter inactive.
COc1ccc(OC)c(NC(=O)COC(=O)c2ccc(OC)c(S(=O)(=O)N3CCOCC3)c2)c1 was read as NR2E3 ag-1 inactive, PP5 inh inactive, PP1 counter inactive and NR2E3 ag-2 inactive.
Screening SC(COCc1ccccc1)CN1CCN(Cc2ccc3c(c2)OCO3)CC1 (centres undefined) returned NR2E3 ag-1 inactive, PP5 inh inactive, PP1 counter 25, NR2E3 ag-2 inactive, PP1 inh confirm inactive and PP5 counter inactive.
For Cc1ccc(-c2csc(=Nc3cccnc3)n2CCCn2ccnc2)cc1C the results were NR2E3 ag-1 inactive, PP5 inh inactive, PP1 counter inactive and NR2E3 ag-2 inactive.
Screening Cc1cccc(OC(C)C(=O)Nc2nccs2)c1 (centres undefined) returned NR2E3 ag-1 inactive, PP5 inh inactive, PP1 counter inactive and NR2E3 ag-2 inactive.
O=c1c(C(c2ccccc2)c2c(O)sc3ccccc3c2=O)c(O)sc2ccccc12 was read as NR2E3 ag-1 inactive, PP5 inh inactive, PP1 counter 25, NR2E3 ag-2 inactive, PP1 inh confirm 31 and PP5 counter inactive.
`N/C(=N\N=C/c1ccc(Br)cc1)N/N=C\c1ccc(Br)cc1` gave NR2E3 ag-1 inactive, PP5 inh inactive, PP1 counter inactive and NR2E3 ag-2 inactive.
COC(=O)CCCn1cc(CN2CC(N3CCCC3)CS2(=O)=O)nn1 (centres undefined) was read as NR2E3 ag-1 inactive.
For COc1ccccc1Cc1c(-c2ccccc2)nc2c(C)cc(Br)cn12 the results were NR2E3 ag-1 inactive.
`Cc1csc(NC(=O)CSc2nnc(NC(=O)NC(C)(C)C)s2)n1` gave NR2E3 ag-1 inactive, PP5 inh inactive, PP1 counter inactive and NR2E3 ag-2 inactive.
`Cc1cc2c(C)nc(N/N=C/c3ccc([N+](=O)[O-])cc3)nc2o1` gave NR2E3 ag-1 inactive, PP5 inh inactive, PP1 counter 18, NR2E3 ag-2 inactive, PP1 inh confirm 33 and PP5 counter inactive.
`CCCCOc1ccc(C(=O)NNC(=O)c2cnccn2)cc1OC` gave NR2E3 ag-1 inactive.
For COc1ccccc1N(Cc1ccccc1)S(=O)(=O)c1cccc(C(=O)Nc2ccccn2)c1 the results were NR2E3 ag-1 inactive, PP5 inh inactive, PP1 counter inactive and NR2E3 ag-2 inactive.
`CC(C)[C@H](CO)NC(=O)[C@H]1O[C@@H](n2ccc(=O)[nH]c2=O)[C@H](O)[C@@H]1O` gave NR2E3 ag-1 inactive.
CCCCN(C)S(=O)(=O)c1ccc(C(=O)Nc2nnc(CSC)o2)cc1 was read as NR2E3 ag-1 inactive, PP5 inh inactive, PP1 counter 24, NR2E3 ag-2 inactive, PP1 inh confirm 23 and PP5 counter inactive.

Screening data: PubChem BioAssay, The Scripps Research Institute Molecular Screening Center
